These results are taken from ChEMBL document CHEMBL1132971, “New azolidinediones as inhibitors of protein tyrosine phosphatase 1B with antihyperglycemic properties” (J Med Chem, 2000).

In experiment [1] the target is T1, Tyrosine-protein phosphatase non-receptor type 1 (Mus musculus) (UniProt P35821).
T1 sequence (whole entry): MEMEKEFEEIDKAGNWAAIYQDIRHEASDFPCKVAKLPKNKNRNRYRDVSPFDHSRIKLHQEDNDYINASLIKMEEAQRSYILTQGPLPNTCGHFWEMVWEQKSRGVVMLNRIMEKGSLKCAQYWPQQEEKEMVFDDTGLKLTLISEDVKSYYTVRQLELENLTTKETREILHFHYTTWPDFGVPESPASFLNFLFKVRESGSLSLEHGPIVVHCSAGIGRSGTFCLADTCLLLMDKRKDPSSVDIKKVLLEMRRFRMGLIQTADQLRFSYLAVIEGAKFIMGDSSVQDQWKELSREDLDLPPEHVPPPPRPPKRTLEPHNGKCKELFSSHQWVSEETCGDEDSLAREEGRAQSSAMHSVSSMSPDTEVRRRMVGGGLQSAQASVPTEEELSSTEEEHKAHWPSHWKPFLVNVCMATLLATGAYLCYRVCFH
The experiment is described as follows: In vivo ability to decrease plasma glucose levels in diabetic C57BL/KsJ ob/ob mouse at a dose 100 mg/kg/day. The format is functional, organism-based. The procedure, abridged: (§1)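 Diabetic db/db or ob/ob mice dosed orally once daily for 4 days. Plasma glucose and insulin reported as percent change from a vehicle-treated group. 4-6 mice per group. Significance set at p < 0.05 or p < 0.01 versus vehicle; NS means generally less than -15% change.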

The target of experiment [2] is T1, Tyrosine-protein phosphatase non-receptor type 1 (Mus musculus). The experiment is described as follows: Ability to decrease plasma insulin levels in mouse at a dose 100 mg/kg/day. The format is functional, organism-based. A digest of the protocol:
as §1

Experiment [3] has as its target T2, Tyrosine-protein phosphatase non-receptor type 1 (Rattus norvegicus, UniProt P20417).
T2 sequence (P20417 whole entry): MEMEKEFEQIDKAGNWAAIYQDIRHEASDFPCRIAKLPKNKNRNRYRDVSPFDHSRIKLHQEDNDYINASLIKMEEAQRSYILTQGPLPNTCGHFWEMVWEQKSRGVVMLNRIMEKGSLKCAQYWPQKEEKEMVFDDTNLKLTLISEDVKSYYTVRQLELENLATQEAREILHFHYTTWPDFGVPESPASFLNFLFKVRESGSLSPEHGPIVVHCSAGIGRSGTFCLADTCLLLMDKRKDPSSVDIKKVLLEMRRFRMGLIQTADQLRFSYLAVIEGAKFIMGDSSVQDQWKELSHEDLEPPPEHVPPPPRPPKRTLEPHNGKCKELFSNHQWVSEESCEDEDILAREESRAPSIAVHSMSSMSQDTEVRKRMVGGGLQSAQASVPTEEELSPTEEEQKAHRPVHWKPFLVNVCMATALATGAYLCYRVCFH
Nature of the experiment: Inhibition of PTPase activity using recombinant r-PTP1B as the enzyme and IR-triphosphopeptide as substrate. The procedure, abridged:
(§2)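 Rat recombinant PTP1B in 33 mM TRIS-HCl, 2 mM EDTA, 50 mM β-mercaptoethanol, pH 7.4 (about 1000-2000 nmol/min/mg). Preincubated 10 min at 37 °C with or without compound in HEPES buffer pH 7.4. Released phosphate read by malachite green-ammonium molybdate at 650 nm against a phosphate standard. Quadruplicates. IC50 by four-parameter logistic fit.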

For experiment [4], the target named is T3, Tyrosine-protein phosphatase non-receptor type 1 (Rattus norvegicus) (UniProt P20417).
T3 sequence (whole entry): T2 sequence (P20417 whole entry)
The experiment is described as follows: Inhibition of PTPase (PTP1B) activity in rat hepatic membrane at 50 uM concentration, using pNPP as the substrate. Format: cell membranes. Conditions: Liver. The procedure, abridged: (§3)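 Liver membranes from male Sprague-Dawley rats (100-150 g), about 30 µg protein per well. Preincubated 10 min at 37 °C with compound in 1.25% DMSO in 50 mM HEPES pH 7.4. Then 6.33 mM pNPP for 30 min at 37 °C, stopped with NaOH. p-Nitrophenol read at 410 nm. Run in triplicate. Reported as percent of untreated control.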

In experiment [5] the target is T2, Tyrosine-protein phosphatase non-receptor type 1. Nature of the experiment: Inhibition of PTPase activity using recombinant r-PTP1B and IR-triphosphopeptide as substrate; ND is no data. The procedure, abridged: as §2
For experiment [6], the system named is Mus musculus. Nature of the experiment: Evaluated in vivo for their ability to decrease plasma glucose levels in diabetic C57BL/KsJ db/db mouse at a dose 100 mg/kg/day, *p indicates <0.05. Format: functional. A digest of the protocol:
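Mice dosed orally once daily for 4 days; plasma glucose and insulin measured and expressed as percent change versus a vehicle-treated group (mean ± SE, 4-6 mice/group). NS is generally less than -15% change. Significance is versus vehicle-treated mice.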

For experiment [7], the target named is T3, Tyrosine-protein phosphatase non-receptor type 1 (Rattus norvegicus). The experiment is described as follows: Inhibition of Protein-tyrosine phosphatase 1B activity in rat hepatic membrane at a concentration of 50 uM using pNPP as the substrate. The format is cell membranes. Conditions: Liver. A digest of the protocol: as §3
Experiment [8] has the same target. The experiment is described as follows: Inhibition of PTPase activity using recombinant r-PTP1B as the enzyme and IR-triphosphopeptide as substrate at 50 uM. The procedure, abridged:
as §2

Experiment [9] has as its system Mus musculus. Nature of the experiment: Evaluated in vivo for their ability to decrease plasma glucose levels in diabetic C57BL/KsJ db/db mouse at a dose 100 mg/kg/day. The format is functional. The procedure, abridged:
as §1

What is called IC50 is the midpoint of a concentration-inhibition curve. One may read the inhibition as the drop in the measured response relative to a control, in per cent.

Each structure is given as a SMILES string. Activity calls are given as the source filed them. The rule behind the calls is not given here.

Consider `C/C(=C\Cn1oc(=O)[nH]c1=O)c1cccc(OCc2coc(-c3ccc(C(F)(F)F)cc3)n2)c1`, for which the Decrease result in [1] and in experiment [2] was “Not significant” throughout. Also, the IC50 in experiment [3] worked out at 19 µM. This molecule also had an inhibition in experiment [4] of 32%.

Consider `C/C(=C\Cn1oc(=O)[nH]c1=O)c1cccc(OCc2nc(-c3ccc(OCC(F)(F)F)cc3)oc2C)c1`, for which the Decrease entry in [1] is “Not significant”; in [2], “Not significant”; with Mus musculus [6], 44%. In addition, the IC50 entry in experiment [5] is recorded as “Not significant”. The molecule also yielded an inhibition in experiment [4] of 52%.

For the molecule `C/C(=C\Cn1oc(=O)[nH]c1=O)c1cccc(OCc2nc(-c3ccccc3)oc2C)c1` (stereo in doubt; 67), the inhibition in experiment [7] came to 25%.

Turning to `Cc1oc(-c2ccc(C(F)(F)F)cc2)nc1COc1ccc2c(c1)C=C/C2=C\Cn1oc(=O)[nH]c1=O`, the figures for the inhibition in experiment [8] and in [4] were 83% and 31%, respectively.

Take `CCCCc1oc2ccccc2c1Cc1cccc(/C(C)=C/Cn2oc(=O)[nH]c2=O)c1`: in experiment [3], the IC50 was determined as 1.3 µM.

Take `CCCC/C(=C\Cn1oc(=O)[nH]c1=O)c1cccc(Oc2ccc(C)cc2)c1`: the IC50 in experiment [3] is 13 µM. This molecule yielded an inhibition in [4] of 62%.

As to `C/C(=C\CC1OC(=O)NC1=O)c1cccc(OCc2nc(-c3ccccc3)oc2C)c1` (centres undefined), the results for the Decrease result (in experiment [1]; in experiment [2]; in the experiment on Mus musculus [9]) were “Not significant”, “Not significant” and 18%, respectively. In experiment [5], the IC50 result was “Not significant”. The molecule also yielded an inhibition in [4] of 23%.

In the case of `COc1ccc(/C(=C\Cn2oc(=O)[nH]c2=O)c2cccc(OCc3nc(-c4ccc(C(F)(F)F)cc4)oc3C)c2)cc1`, the Decrease entry in experiment [1] and in experiment [2] was “Not significant” in each case. For the same molecule, the inhibition was found to be 34% in [8] and 56% in experiment [4].

`COc1cc(OCc2nc(-c3ccc(C(F)(F)F)cc3)oc2C)cc(/C(C)=C/Cn2oc(=O)[nH]c2=O)c1`: the inhibition in experiment [8] worked out at 12%; in [4], 49%.

Consider `Cc1oc(-c2ccc(C(F)(F)F)cc2)nc1COc1cccc(CCCn2oc(=O)[nH]c2=O)c1`, for which the Decrease entry was “Not significant” in experiment [1], “Not significant” in experiment [2] and 21% in the experiment on Mus musculus [6]. Also, the values for the inhibition in [8] and in experiment [4] were 4.3% and 54%, respectively.

Consider `CCCC/C(=C\Cn1oc(=O)[nH]c1=O)c1cccc(Oc2ccc(OC)cc2)c1`, for which, in experiment [3], the IC50 was 10 µM. The inhibition in experiment [4] was 62%.

As for `CCCC/C(=C\Cn1oc(=O)[nH]c1=O)c1cccc(Oc2ccccc2)c1`, in experiment [3], the IC50 was determined as 2 µM. This molecule registered an inhibition in experiment [4] of 63%.

In the case of `C/C(=C\Cn1oc(=O)[nH]c1=O)c1ccccc1OCc1nc(-c2ccc(C(F)(F)F)cc2)oc1C`, the Decrease entry in [1] and in experiment [2] was “Not significant” each time. Moreover, in experiment [3], the 50% inhibitory concentration (IC50) was found to be 43 µM. For the same molecule, in [4], the inhibition entry is “Not significant”.

In the experiment with Mus musculus [9], `CC1(COc2ccc(CC3SC(=O)NC3=O)cc2)CCCCC1` (centres undefined) [CIGLITAZONE] registered a Decrease of 32%. Moreover, the inhibition in experiment [4] came out at 20%.

With `C/C(=C\Cn1oc(=O)[nH]c1=O)c1cccc(OCc2ccc3c(Cl)cccc3c2)c1`, the IC50 in [3] is 16 µM. The inhibition in experiment [4] worked out at 20%.

As to `Cc1oc(-c2ccc(C(F)(F)F)cc2)nc1COc1cccc(/C(=C/Cn2oc(=O)[nH]c2=O)C2CCCCC2)c1`, the Decrease result in [1] and in experiment [2] was “Not significant” in each case. The values for the inhibition in experiment [8] and in [4] were 49% and 66%, respectively.

On to `Cc1oc(-c2ccccc2)nc1COc1cccc(C#CC(C)n2oc(=O)[nH]c2=O)c1` (centres undefined), for which the Decrease entry in experiment [1] and in [2] was “Not significant” each time. This molecule had an inhibition in experiment [4] of 23%.

Regarding `C/C(=C\Cn1oc(=O)[nH]c1=O)c1cccc(OCCc2nc(-c3ccccc3)oc2C)c1`, the Decrease entry in experiment [1] is “Not significant”; in experiment [2] it was “Not significant”; in the experiment on Mus musculus [9], 38%. Moreover, the IC50 in [3] came to 24 µM. The molecule also showed an inhibition in experiment [4] of 45%.

As for `Cc1oc(-c2ccc(Cl)cc2)nc1COc1cccc(/C=C/C(C)n2oc(=O)[nH]c2=O)c1` (centres undefined), the Decrease entry was “Not significant” in experiment [1], “Not significant” in experiment [2] and 20% in the experiment on Mus musculus [9]. Moreover, the 50% inhibitory concentration (IC50) result in [5] is “Not significant”. Moreover, in [4], the inhibition was determined as 33%.

Take `C/C(=C\CC1OC(=O)NC1=O)c1cccc(OCc2nc(-c3ccc(OCC(F)(F)F)cc3)oc2C)c1` (centres undefined): the Decrease result in [1] and in [2] was “Not significant” throughout. Besides, the IC50 result in [5] was “Not significant”. The Decrease entry with Mus musculus [9] was “inactive”. This molecule also had an inhibition in [4] of 37%.

On to `C/C(=C\Cn1oc(=O)[nH]c1=O)c1ccc2oc(Cc3nc(-c4ccc(C(F)(F)F)cc4)oc3C)cc2c1`, for which the inhibition is 53% in [8] and 57% in experiment [4]. The same molecule gave a Decrease with Mus musculus [6] of 31%.

In the experiment with Mus musculus [9], `C/C(Cn1oc(=O)[nH]c1=O)=C(/C)c1cccc(OCc2nc(-c3ccc(C(F)(F)F)cc3)oc2C)c1` yielded a Decrease of 20%. In experiment [4], this molecule came in with an inhibition of 47%.

In the case of `Cc1oc(-c2ccc(C(F)(F)F)cc2)nc1COc1ccc2oc(Cn3oc(=O)[nH]c3=O)cc2c1`, the IC50 entry in experiment [5] is “Not significant”. In addition, in experiment [4], the inhibition was determined as 14%.

Regarding `C/C(=C\CN1CC(=O)NC1=O)c1cccc(OCc2nc(-c3ccc(C(F)(F)F)cc3)oc2C)c1`, the Decrease entry in experiment [1] and in experiment [2] was “Not significant” each time. Also, the IC50 in experiment [3] is 13 µM.

`C/C(=C\Cn1oc(=O)[nH]c1=O)c1cccc(OCc2cc(C(F)(F)F)cc(C(F)(F)F)c2)c1`: the IC50 in experiment [3] turned out to be 4.1 µM.

Consider `C/C(=C\C(C)n1oc(=O)[nH]c1=O)c1cccc(OCc2nc(-c3ccc(C(F)(F)F)cc3)oc2C)c1` (centres undefined), for which the Decrease result in experiment [1] was “Not significant”; in [2], “Not significant”; in the experiment with Mus musculus [9], 16%. This molecule had an inhibition in experiment [4] of 38%.

Take `C/C(=C\Cn1oc(=O)[nH]c1=O)c1cccc(OCc2noc(-c3ccccc3)n2)c1`: in experiment [3], the IC50 came to 3 µM. For the same molecule, the inhibition in experiment [4] amounted to 17%.

For the molecule `C/C(=C\Cn1oc(=O)[nH]c1=O)c1cccc(COc2cc(C(F)(F)F)cc(C(F)(F)F)c2)c1`, the half-inhibitory concentration (IC50) in experiment [3] came out at 12 µM. The inhibition in experiment [4] is 64%.

Turning to `C/C(=C\Cn1oc(=O)[nH]c1=O)c1cccc(OCc2nc(-c3ccccc3)oc2C)c1` (stereo in doubt; 49), the inhibition in experiment [7] turned out to be 35%.

For the molecule `Cc1oc(-c2ccc(C(F)(F)F)cc2)nc1COc1cccc(C2(C)CC2Cn2oc(=O)[nH]c2=O)c1` (centres undefined), the Decrease result in [1] and in experiment [2] was “Not significant” throughout. In addition, the figures for the inhibition in experiment [8] and in experiment [4] were 1% and 51%, respectively.
